System: F508del-CFTR FRT cells
Experiment: Transepithelial electrical conductance
Type: cell-based
Settings: 24 hours, compared to VX-809 (1 μM)
How it was run: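 F508del-CFTR FRT cells on porous membranes were treated 24 h at 37°C, 5% CO2. Same saline both sides: 130 mM NaCl, 10 mM Na-Hepes pH 7.3, 10 mM glucose. TEER was read at baseline, after forskolin 20 μM + genistein 50 μM, then after PPQ102 30 μM, waiting 10 min per step. TEER values were converted to TEEC.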

Q: For CN(C(=O)c1cccc(-n2nc(C(F)(F)F)c3c2[C@@H](Oc2ccc(C(=O)O)cc2)CCC3)c1)c1ccc2c(c1)OC(F)(F)O2 [ARN23765], which “correction of F508del-CFTR, ∆TEEC” value is on record?
A: high potency and efficacy
